Data from the M2OR odorant receptor database.
Changes are numbered by the printed parent chain.

Key:
Settings in all cases: stereoisomer not certain
OR4F17 (Homo sapiens) = molecular target: T1, OR4F17 (Homo sapiens) (UniProt Q8NGA8)
T1 sequence (whole entry): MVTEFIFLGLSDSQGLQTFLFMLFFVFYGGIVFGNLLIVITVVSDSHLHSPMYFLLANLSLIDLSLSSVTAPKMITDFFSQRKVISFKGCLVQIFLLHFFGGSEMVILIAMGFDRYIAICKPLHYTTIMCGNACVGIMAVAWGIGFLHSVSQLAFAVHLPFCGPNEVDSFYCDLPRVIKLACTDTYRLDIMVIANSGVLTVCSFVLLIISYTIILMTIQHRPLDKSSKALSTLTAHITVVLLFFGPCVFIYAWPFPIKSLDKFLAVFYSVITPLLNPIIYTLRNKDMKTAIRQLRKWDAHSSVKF
Procedure, shortened: (§1)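 Whether a receptor–molecule pair is responsive (active) rests on the original authors' judgment that its measured signal was statistically different from baseline. Pairs without that judgment are non-responsive (inactive). Sources used varied assay methods, commonly transient luciferase assays in mammalian cell lines.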

OR4F21 (Homo sapiens) = molecular target: T2, OR4F21 (Homo sapiens) (UniProt O95013)
T2 sequence (whole entry): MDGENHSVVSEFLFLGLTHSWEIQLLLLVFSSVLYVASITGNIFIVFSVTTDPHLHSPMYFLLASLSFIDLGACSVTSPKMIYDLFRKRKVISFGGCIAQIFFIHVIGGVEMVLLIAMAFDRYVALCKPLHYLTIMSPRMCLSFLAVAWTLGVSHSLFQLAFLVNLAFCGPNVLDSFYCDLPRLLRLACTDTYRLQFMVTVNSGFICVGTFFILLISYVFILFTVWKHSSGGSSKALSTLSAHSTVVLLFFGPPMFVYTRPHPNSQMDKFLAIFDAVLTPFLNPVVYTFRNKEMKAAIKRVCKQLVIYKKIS
Procedure, shortened: as §1

OR4F3 (Homo sapiens) = molecular target: T3, OR4F3 (Homo sapiens) (UniProt Q6IEY1)
T3 sequence (whole entry): T2 sequence (whole entry) with F44L, I107V, K310R
Procedure, shortened: as §1

OR4F4 (Homo sapiens) = molecular target: T4, OR4F4 (Homo sapiens) (UniProt Q96R69)
T4 sequence (whole entry): T1 sequence (whole entry) with G15E, R221C, Q293R
Procedure, shortened: as §1

OR4F5 (Homo sapiens) = molecular target: T5, OR4F5 (Homo sapiens) (UniProt Q8NH21)
T5 sequence (whole entry): T1 sequence (whole entry) with G15E, A141T, P160L
Procedure, shortened: as §1

OR4F6 (Homo sapiens) = molecular target: T6, OR4F6 (Homo sapiens) (UniProt Q8NGB9)
T6 sequence (whole entry): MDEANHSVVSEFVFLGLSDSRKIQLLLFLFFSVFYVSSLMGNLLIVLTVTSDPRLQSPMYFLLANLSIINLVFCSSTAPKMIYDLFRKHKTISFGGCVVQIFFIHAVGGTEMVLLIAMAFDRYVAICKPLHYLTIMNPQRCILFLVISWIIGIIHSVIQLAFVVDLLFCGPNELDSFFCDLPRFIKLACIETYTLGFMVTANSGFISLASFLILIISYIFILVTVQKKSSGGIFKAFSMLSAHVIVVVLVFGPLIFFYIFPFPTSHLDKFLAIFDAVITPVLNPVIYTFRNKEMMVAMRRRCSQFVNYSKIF
Procedure, shortened: as §1

OR4K1 (Homo sapiens) = molecular target: T7, OR4K1 (Homo sapiens) (UniProt Q8NGD4)
T7 sequence (whole entry): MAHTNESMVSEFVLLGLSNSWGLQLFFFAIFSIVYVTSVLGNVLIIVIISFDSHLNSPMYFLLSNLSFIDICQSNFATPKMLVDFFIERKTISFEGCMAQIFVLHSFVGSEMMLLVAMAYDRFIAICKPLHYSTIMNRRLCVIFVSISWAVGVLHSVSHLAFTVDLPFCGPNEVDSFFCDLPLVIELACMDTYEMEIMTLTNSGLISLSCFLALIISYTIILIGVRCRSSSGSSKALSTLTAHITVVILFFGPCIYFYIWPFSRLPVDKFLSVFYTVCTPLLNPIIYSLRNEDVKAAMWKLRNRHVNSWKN
Procedure, shortened: as §1

OR4F5 T141A Q293R = system: T8, OR4F5 T141A Q293R
T8 sequence (whole entry): T1 sequence (whole entry) with G15E, P160L, Q293R
Procedure, shortened: as §1

OR4F3 R310K = system: OR4F3 R310K
Procedure, shortened: as §1

OR4F3 V107I = system: OR4F3 V107I
Procedure, shortened: as §1

Measured: odorant receptor agonist call;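 further: active if original authors judged signal statistically different from baseline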

Chain of OR4F3 R310K (as listed by the source, stated change not applied): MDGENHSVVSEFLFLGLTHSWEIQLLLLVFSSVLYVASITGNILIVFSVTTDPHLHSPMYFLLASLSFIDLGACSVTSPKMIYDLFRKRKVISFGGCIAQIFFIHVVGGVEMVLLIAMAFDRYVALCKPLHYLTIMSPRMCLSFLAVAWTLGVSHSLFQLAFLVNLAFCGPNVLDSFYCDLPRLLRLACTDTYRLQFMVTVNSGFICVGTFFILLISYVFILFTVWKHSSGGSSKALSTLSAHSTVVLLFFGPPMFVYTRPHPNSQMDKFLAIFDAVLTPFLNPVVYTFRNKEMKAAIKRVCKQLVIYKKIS
Chain of OR4F3 V107I (as listed by the source, stated change not applied): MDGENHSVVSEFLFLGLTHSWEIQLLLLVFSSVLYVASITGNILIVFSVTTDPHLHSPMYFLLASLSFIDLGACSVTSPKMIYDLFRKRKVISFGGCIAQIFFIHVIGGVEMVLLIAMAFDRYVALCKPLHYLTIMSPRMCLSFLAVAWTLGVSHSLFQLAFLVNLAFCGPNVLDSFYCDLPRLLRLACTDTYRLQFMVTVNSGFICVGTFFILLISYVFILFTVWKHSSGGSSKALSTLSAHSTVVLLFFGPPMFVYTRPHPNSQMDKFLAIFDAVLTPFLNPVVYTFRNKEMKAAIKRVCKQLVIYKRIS

CC1CCCCCCCCCCCCC(=O)C1 (stereo not given)
not listed: OR4F5 T141A Q293R | OR4F3 R310K | OR4F3 V107I
inactive: all other assays above

CCC1OC(C)=C(O)C1=O (stereo not given)
not listed: OR4F3 R310K | OR4F3 V107I
inactive: all other assays above

CCCCCC(S)C(C)CO (stereo not given)
not listed: OR4F5 T141A Q293R | OR4F3 R310K | OR4F3 V107I
inactive: all other assays above

CCCCC(S)C(C)CO (stereo not given)
not listed: OR4F5 T141A Q293R | OR4F3 R310K | OR4F3 V107I
inactive: all other assays above

Cc1cnc(C)c(C)n1
not listed: OR4F3 R310K | OR4F3 V107I
inactive: all other assays above

CCCCCC(=O)C(C)C(C)=O (stereo not given)
not listed: OR4F5 T141A Q293R | OR4F3 R310K | OR4F3 V107I
inactive: all other assays above

CCCCCCC=CCCC=O
inactive: all assays above

CC(CO)CS (stereo not given)
not listed: OR4F5 T141A Q293R | OR4F3 R310K | OR4F3 V107I
inactive: all other assays above

CCC1OC(=O)C(O)=C1C (stereo not given)
not listed: OR4F3 R310K | OR4F3 V107I
inactive: all other assays above

CC1=C(O)C(=O)OC1C (stereo not given)
not listed: OR4F3 R310K | OR4F3 V107I
inactive: all other assays above

CCCC(S)CCOC(C)=O (stereo not given)
not listed: OR4F3 R310K | OR4F3 V107I
inactive: all other assays above

CC1=NC(C)C(C)S1 (stereo not given)
not listed: OR4F3 R310K | OR4F3 V107I
inactive: all other assays above

CC(=O)c1c(C)c([N+](=O)[O-])c(C(C)(C)C)c([N+](=O)[O-])c1C
not listed: OR4F5 T141A Q293R | OR4F3 R310K | OR4F3 V107I
inactive: all other assays above

CCC(S)C(C)CO (stereo not given)
not listed: OR4F5 T141A Q293R | OR4F3 R310K | OR4F3 V107I
inactive: all other assays above

CC1=C(O)C(=O)C(C)O1 (stereo not given)
not listed: OR4F3 R310K | OR4F3 V107I
inactive: all other assays above
